Consider 20 compounds from ChEMBL document CHEMBL1143279, “Synthesis, reduction potentials, and antitubercular activity of ring A/B analogues of the bioreductive drug (6S)-2-nitro-6-{[4-(trifluoromethoxy)benzyl]oxy}-6,7-dihydro-5H-imidazo[2,1-b][1,3]oxazine (PA-824)” (J Med Chem, 2009).

Structures are written as SMILES. Converted amounts (≈) assume the structure as drawn. A value given as a limit tells only on which side of the number the result lay.

For orientation: IC50 means the concentration that inhibits the measured activity by half. As a reminder, the MIC is the least concentration at which growth counts as inhibited. As a reminder, the inhibition is the drop in the measured response relative to a control, in per cent.

In one assay the test system is Vero. The assay is described as follows: Cytotoxicity against african green monkey Vero cells after 72 hrs. Type of assay: cell-based. Conditions: Chlorocebus sabaeus. The method, boiled down:
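VERO (CCL-81) monolayers exposed 72 h to 3-fold serial dilutions of compound. Viability read by tetrazolium dye reduction, product absorbance at 490 nm. Untreated cells set 0% inhibition, SDS-lysed cells 100% inhibition.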

The subject of assay [1] is Mycobacterium tuberculosis. As to the kind of experiment: Antimicrobial activity against Mycobacterium tuberculosis after 8 days in aerobic condition by alamar blue assay. The assay is classed as functional. Conditions: 192 h. A digest of the protocol: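 Replicating M. tb was tested in an 8-day microplate assay. Alamar blue was added on day 7 to measure growth. The MIC was taken as the lowest drug concentration giving >90% inhibition.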
(Resazurin is reduced to fluorescent resorufin, in cell work by metabolically active cells.)

The subject of assay [2] is Mycobacterium tuberculosis. The assay is described as follows: Antimicrobial activity against Mycobacterium tuberculosis assessed as growth inhibition at 100 uM after 8 days under aerobic condition by alamar blue assay. Type of assay: functional. Conditions: 192 h.
In assay [3] the test system is Mycobacterium tuberculosis. As to the kind of experiment: Antimicrobial activity against Mycobacterium tuberculosis after 11 days under anaerobic condition by luminescence-based low oxygen recovery assay. Type of assay: functional. Conditions: 264 h.
The test system of assay [4] is Mycobacterium tuberculosis. The assay is described as follows: Antimicrobial activity against Mycobacterium tuberculosis assessed as growth inhibition at 100 uM after 11 days under anaerobic condition by luminescence-based low oxygen recovery assay. Type of assay: functional. Conditions: 264 h.

In the case of `O=[N+]([O-])c1cn2c(n1)OCC(OCc1ccc(OC(F)(F)F)cc1)C2` (stereo unspecified), the IC50 with Vero was over 128 µM.
Compound `O=[N+]([O-])c1nc2n(n1)C[C@H](OCc1ccc(OC(F)(F)F)cc1)CO2` registered an MIC in assay [1] of over 128 µM. The compound also showed an IC50 with Vero of over 128 µM. In addition, the inhibition at 100 µM in assay [2] came to 81%.
Take `O=[N+]([O-])c1nc2n(n1)C[C@@H](OCc1ccc(OC(F)(F)F)cc1)CO2`: in assay [1], the MIC was over 128 µM. In the assay on Vero, this compound had an IC50 of over 128 µM. For the same compound, the inhibition at 100 µM in assay [2] came to 84%.
Take `O=[N+]([O-])c1nc2n(n1)C[C@H](OCc1ccc(OCc3ccccc3)cc1)CO2`: the MIC in assay [1] was over 128 µM. Also, the inhibition at 100 µM in assay [2] came to 18%.
As to `O=[N+]([O-])c1cn2c(n1)CCC(OCc1ccc(OCc3ccccc3)cc1)C2` (stereo unspecified), the MIC in assay [1] and in assay [3] was over 128 µM each time. Also, the inhibition at 100 µM in assay [2] came to 5%; in assay [4], 49%.
In the case of `O=[N+]([O-])c1cn2c(n1)NCC(OCc1ccc(OC(F)(F)F)cc1)C2` (stereo unspecified), the MIC in assay [1] and in assay [3] was over 128 µM each time. Further, the inhibition at 100 µM in assay [2] turned out to be 63%; in assay [4], 64%.
`CN1CC(OCc2ccc(OCc3ccccc3)cc2)Cn2nc([N+](=O)[O-])cc21` (stereo unspecified): the MIC in assay [1] and in assay [3] was over 128 µM throughout. For the same compound, the IC50 with Vero is over 128 µM. The inhibition at 100 µM in assay [2] was determined as 58%; in assay [4], 3%.
Consider `O=[N+]([O-])c1cc2n(n1)CC(OCc1ccc(OC(F)(F)F)cc1)CN2` (stereo unspecified), for which the MIC is over 128 µM in assay [1] and 111 µM (≈ 39.8 µg/mL) in assay [3]. Besides, the inhibition at 100 µM in assay [2] is 61%.
For the compound `O=[N+]([O-])c1cc2n(n1)CC(OCc1ccc(OCc3ccccc3)cc1)CN2` (stereo unspecified), the MIC in assay [1] and in assay [3] was over 128 µM each time. For the same compound, the figures for the inhibition at 100 µM in assay [2] and in assay [4] were 55% and 41%, respectively.
In the assay with Vero, `O=[N+]([O-])c1cn2c(n1)OCC(OCc1ccc(OCc3ccccc3)cc1)C2` (stereo unspecified) returned an IC50 of over 128 µM.
Turning to `O=[N+]([O-])c1cn2c(n1)SCC(OCc1ccc(OC(F)(F)F)cc1)C2` (stereo unspecified), the results for the MIC in assay [1] and in assay [3] were 1.1 µM (≈ 0.413 µg/mL) and 13 µM (≈ 4.88 µg/mL), respectively. The compound further returned an IC50 in the assay on Vero of over 128 µM.
Take `O=[N+]([O-])c1cn2c(n1)[S+]([O-])CC(OCc1ccc(OC(F)(F)F)cc1)C2` (stereo unspecified): the MIC is over 128 µM in assay [1] and 92 µM (≈ 36 µg/mL) in assay [3]. Further, the IC50 in the assay with Vero was over 128 µM. The inhibition at 100 µM in assay [2] worked out at 87%.
On to `O=[N+]([O-])c1cn2c(n1)[S+]([O-])CC(OCc1ccc(OCc3ccccc3)cc1)C2` (stereo unspecified), for which the MIC in assay [1] and in assay [3] was over 128 µM throughout. Also, in the assay with Vero, half-maximal inhibition (IC50) required 63 µM. Also, the inhibition at 100 µM in assay [2] worked out at 23%; in assay [4], 20%.
On to `O=[N+]([O-])c1cn2c(n1)S(=O)(=O)CC(OCc1ccc(OC(F)(F)F)cc1)C2` (stereo unspecified), for which the MIC was over 128 µM in assay [1] and 89 µM (≈ 36.3 µg/mL) in assay [3]. Moreover, in the assay with Vero, the IC50 was over 128 µM. In addition, the inhibition at 100 µM in assay [2] was found to be 89%.
As for `O=[N+]([O-])c1cn2c(n1)SCC(OCc1ccc(OCc3ccccc3)cc1)C2` (stereo unspecified), the MIC in assay [1] turned out to be 1.1 µM (≈ 0.437 µg/mL); in assay [3], 11 µM (≈ 4.37 µg/mL). This compound returned an IC50 in the assay with Vero of over 128 µM.
Regarding `O=[N+]([O-])c1cc2n(n1)CC(OCc1ccc(OCc3ccccc3)cc1)CO2` (stereo unspecified), the MIC in assay [1] and in assay [3] was over 128 µM in each case. The compound also registered an IC50 in the assay with Vero of 82 µM. For the same compound, the inhibition at 100 µM in assay [2] was 38%; in assay [4], 19%.
Take `O=[N+]([O-])c1cn2c(n1)S(=O)(=O)CC(OCc1ccc(OCc3ccccc3)cc1)C2` (stereo unspecified): the MIC in assay [1] and in assay [3] was over 128 µM each time. In addition, the IC50 with Vero was over 128 µM. Further, the inhibition at 100 µM in assay [2] is 61%; in assay [4], 79%.
Turning to `O=[N+]([O-])c1cn2c(n1)CCC(OCc1ccc(OC(F)(F)F)cc1)C2` (stereo unspecified), the MIC is 126 µM (≈ 45 µg/mL) in assay [1] and over 128 µM in assay [3]. In assay [4], the inhibition at 100 µM worked out at 75%.
`O=[N+]([O-])c1cc2n(n1)CC(OCc1ccc(OC(F)(F)F)cc1)CO2` (stereo unspecified) had an MIC in assay [1] of over 128 µM. In the assay with Vero, this compound displayed an IC50 of 88 µM. The inhibition at 100 µM came to 89% in assay [2] and 86% in assay [4].
In the case of `CN1CC(OCc2ccc(OC(F)(F)F)cc2)Cn2nc([N+](=O)[O-])cc21` (stereo unspecified), the MIC in assay [1] and in assay [3] was over 128 µM each time. The compound also displayed a half-inhibitory concentration (IC50) in the assay on Vero of over 128 µM. Also, the inhibition at 100 µM in assay [2] turned out to be 61%; in assay [4], 37%.
